According to ChEMBL document CHEMBL3785056, “New imidazoquinoxaline derivatives: Synthesis, biological evaluation on melanoma, effect on tubulin polymerization and structure-activity relationships” (Bioorg Med Chem, 2016):
The source made the active and inactive calls. No cut-off for these calls is given here.

Tests used:
A-375 [1] = assay: Antiproliferative activity against human A375 cells assessed as cell growth inhibition after 96 hrs by MTT assay; format: functional, cell-based; conditions: A-375, 96 h
Method in brief: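 A375 cells in RPMI-1640 with 10% heat-inactivated FBS, 37 °C, 5% CO2, seeded 5000 cells/well and attached overnight. Exposed 96 h to […] in 1% DMSO/medium. MTT read at 570 nm after isopropanol/HCl solubilization. Survival given as % of vehicle control. IC50 taken from sigmoidal dose-response curves, at least three experiments in triplicate.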

Tubulin (Sus scrofa) = Tubulin (Sus scrofa) (UniProt P02554+P02550); assay: Inhibition of pig brain tubulin polymerization at 5 uM by spectrophotometric analysis
Chain of Tubulin (Sus scrofa) (P02550 whole entry, looked up): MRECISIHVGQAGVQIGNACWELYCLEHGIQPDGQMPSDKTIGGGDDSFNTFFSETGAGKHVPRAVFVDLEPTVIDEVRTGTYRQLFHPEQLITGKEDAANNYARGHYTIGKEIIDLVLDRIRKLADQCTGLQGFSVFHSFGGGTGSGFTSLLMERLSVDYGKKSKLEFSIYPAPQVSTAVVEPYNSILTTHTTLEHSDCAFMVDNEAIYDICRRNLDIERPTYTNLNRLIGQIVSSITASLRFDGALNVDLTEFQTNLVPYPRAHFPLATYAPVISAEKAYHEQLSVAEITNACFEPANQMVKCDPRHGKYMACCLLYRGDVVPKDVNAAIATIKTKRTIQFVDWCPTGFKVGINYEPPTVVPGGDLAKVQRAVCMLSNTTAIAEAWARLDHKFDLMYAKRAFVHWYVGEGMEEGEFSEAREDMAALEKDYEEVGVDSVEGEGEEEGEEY
Chain of Tubulin (Sus scrofa) (P02554 whole entry, looked up): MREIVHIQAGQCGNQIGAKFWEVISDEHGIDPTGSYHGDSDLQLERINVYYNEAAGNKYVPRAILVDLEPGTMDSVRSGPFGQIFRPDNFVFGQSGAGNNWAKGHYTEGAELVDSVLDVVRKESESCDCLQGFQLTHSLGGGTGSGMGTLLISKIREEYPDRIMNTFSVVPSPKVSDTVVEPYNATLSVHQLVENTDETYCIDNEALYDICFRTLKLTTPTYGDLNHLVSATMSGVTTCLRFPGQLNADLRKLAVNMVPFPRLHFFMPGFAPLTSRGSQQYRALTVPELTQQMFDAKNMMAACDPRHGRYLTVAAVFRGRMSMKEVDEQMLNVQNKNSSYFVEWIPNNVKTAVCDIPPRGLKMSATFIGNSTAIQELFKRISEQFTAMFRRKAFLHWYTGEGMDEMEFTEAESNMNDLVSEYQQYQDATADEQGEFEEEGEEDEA
Method in brief: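 Compound 5 µM final, DMSO as negative control. Polymerization at 37 °C followed by turbidity at 350 nm, with ice added after 45 min to check depolymerization. Given as % inhibition from three independent experiments.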

A-375 [2] = assay: Cell cycle arrest in human A375 cells assessed as effect on number of cells at G0/G1 phase after 24 hrs by propidium iodide staining based flow cytometric analysis; format: functional
Method in brief: (§1)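 A375 cells treated 24 h, washed in PBS and pelleted at 400g, 4 °C. Pellet lysed in ice-cold hypotonic solution (PI 25 µg/ml, 0.1% trisodium citrate, RNase A, 0.1% Triton X-100) and held overnight on ice. DNA content read by flow cytometry, giving G0/G1, S and G2/M percentages.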

A-375 [3] = assay: Cell cycle arrest in human A375 cells assessed as effect on number of cells at S phase after 24 hrs by propidium iodide staining based flow cytometric analysis; format: functional; method in brief: as §1
A-375 [4] = assay: Cell cycle arrest in human A375 cells assessed as accumulation of cells at G2/M phase after 24 hrs by propidium iodide staining based flow cytometric analysis; format: functional; method in brief: as §1

Compound	IC50 (A-375 [1])	inhibition (Tubulin (Sus scrofa))	Activity (A-375 [2])	Activity (A-375 [3])	Activity (A-375 [4])
Nc1nc2ccccc2n2c(-c3cccc(O)c3)cnc12	2.4 µM	11.3%			
CNc1nc2ccccc2n2c(-c3ccccc3OC)cnc12		inactive			
CNc1nc2ccccc2n2c(-c3ccc(OC)cc3)cnc12		99%	Dose-dependent effect	Dose-dependent effect	Dose-dependent effect
CNc1nc2ccccc2n2c(-c3cccc(OC)c3)cnc12		84%	Dose-dependent effect	Dose-dependent effect	Dose-dependent effect
CNc1nc2ccccc2n2c(-c3cccc(OC)c3OC)cnc12	5.9 µM	inactive			
CNc1nc2ccccc2n2c(-c3c(OC)cc(OC)cc3OC)cnc12	2.3 µM	inactive			
COc1cc2c(c(OC)c1OC)-c1ccc(OC)c(=O)cc1[C@@H](NC(C)=O)CC2 [COLCHICINE]	0.01 µM				

The next lines start with results.

IC50 (A-375 [1])	inhibition (Tubulin (Sus scrofa))	Compound	Activity (A-375 [2])	Activity (A-375 [3])	Activity (A-375 [4])
1.2 µM	3%	CNc1nc2ccccc2n2c(-c3cc(OC)ccc3OC)cnc12			
1.25 µM	inactive	CNc1nc2ccccc2n2c(-c3cccc(O)c3)cnc12			
1.5 µM	inactive	CNc1nc2ccccc2n2c(-c3ccc(OC)c(OC)c3OC)cnc12			
0.077 µM	90%	CNc1nc2ccccc2n2c(-c3cccc(OC)c3O)cnc12			
0.22 µM	98.5%	CNc1nc2ccccc2n2c(-c3cc(OC)cc(OC)c3)cnc12	Dose-dependent effect	Dose-dependent effect	Dose-dependent effect
0.3 µM	63%	CNc1nc2ccccc2n2c(-c3ccc(OC)c(OC)c3)cnc12			
0.2 µM	41%	COc1cccc(-c2cnc3c(N)nc4ccccc4n23)c1			
1.8 µM	inactive	CNc1nc2ccccc2n2c(-c3cc(OC)c(OC)c(OC)c3)cnc12			
